In ChEMBL document CHEMBL3352437, “Novel 3,5-bis(arylidene)-4-oxo-1-piperidinyl dimers: structure-activity relationships and potent antileukemic and antilymphoma cytotoxicity” (Eur J Med Chem, 2014) one finds Activity and IC50 data, which are given here for one compound.

Each structure is given as a SMILES string.

The test system of one data set is BJAB. Put plainly: Cytotoxicity against human BJAB cells assessed as dead cells at 1 uM after 24 hrs. It is filed as functional.
Conditions: not given
An outline of the steps: (§1)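 Dienones added as DMSO solutions to cells in RPMI medium and incubated 24 h at 37°C. Cytotoxicity was scored as cell-membrane disruption by propidium iodide staining and expressed as percentage of dead cells, averaged over three independent experiments.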
In the case of `O=C1/C(=C\c2ccc(F)cc2)CN(C(=O)CC(=O)N2C/C(=C\c3ccc(F)cc3)C(=O)/C(=C/c3ccc(F)cc3)C2)C/C1=C\c1ccc(F)cc1`, the Activity was determined as 61.2%.

Test system in the next data set: not listed separately
Description: Cytotoxicity against human 22Rvl cells assessed as dead cells at 1 uM after 24 hrs.
Conditions: not given
The data set is classed as functional. The method, boiled down:
as §1
Take `O=C1/C(=C\c2ccc(F)cc2)CN(C(=O)CC(=O)N2C/C(=C\c3ccc(F)cc3)C(=O)/C(=C/c3ccc(F)cc3)C2)C/C1=C\c1ccc(F)cc1`: the Activity is reported as 18.8%.

For the next data set, the system named is Raji. Description: Cytotoxicity against human Raji cells assessed as dead cells at 1 uM after 24 hrs. The data set is classed as functional.
Conditions: not given
The method, boiled down:
as §1
Consider `O=C1/C(=C\c2ccc(F)cc2)CN(C(=O)CC(=O)N2C/C(=C\c3ccc(F)cc3)C(=O)/C(=C/c3ccc(F)cc3)C2)C/C1=C\c1ccc(F)cc1`, for which the Activity was determined as 35.3%.

Test system in the next data set: not listed separately
Description: Cytotoxicity against human MOLT3 cells assessed as dead cells at 1 uM after 24 hrs.
Conditions: not given
It is filed as functional, MOLT-3. The method, boiled down: as §1
For `O=C1/C(=C\c2ccc(F)cc2)CN(C(=O)CC(=O)N2C/C(=C\c3ccc(F)cc3)C(=O)/C(=C/c3ccc(F)cc3)C2)C/C1=C\c1ccc(F)cc1`, the Activity stood at 2.6%.

A further data set has as its system CCRF-CEM. Put plainly: Antiproliferative activity against human CEM cells after 72 hrs by coulter counting analysis.
Conditions: not given
The data set is classed as functional, cell-based. An outline of the steps: (§2)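 Cells exposed to a range of concentrations in RPMI 1640 at 37°C for 72 h. Surviving cells counted by Coulter counter. IC50 taken from concentration-response curves, mean ± SD of at least three independent experiments.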
`O=C1/C(=C\c2ccc(F)cc2)CN(C(=O)CC(=O)N2C/C(=C\c3ccc(F)cc3)C(=O)/C(=C/c3ccc(F)cc3)C2)C/C1=C\c1ccc(F)cc1` displayed an IC50 of 2.75 µM.

For another data set, the system named is HeLa. Put plainly: Antiproliferative activity against human HeLa cells after 72 hrs by coulter counting analysis. It is filed as functional, cell-based.
Conditions: not given
An outline of the steps: as §2
Turning to `O=C1/C(=C\c2ccc(F)cc2)CN(C(=O)CC(=O)N2C/C(=C\c3ccc(F)cc3)C(=O)/C(=C/c3ccc(F)cc3)C2)C/C1=C\c1ccc(F)cc1`, the IC50 is 5.61 µM.

The next data set has as its system HS27. Put plainly: Cytotoxicity against human HS27 cells assessed as dead cells at 1 uM after 24 hrs. The data set is classed as cell-based. The settings on record: hs27, 24 h. The method, boiled down: (§3)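 Compounds added from DMSO solutions to cells in medium (RPMI; DMEM for Hs-27 fibroblasts) and incubated 24 h at 37°C. Membrane disruption scored by propidium iodide uptake. Result is percentage of dead cells, average of three independent experiments.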
With `O=C1/C(=C\c2ccc(F)cc2)CN(C(=O)CC(=O)N2C/C(=C\c3ccc(F)cc3)C(=O)/C(=C/c3ccc(F)cc3)C2)C/C1=C\c1ccc(F)cc1`, the Activity was determined as 0.3%.

Test system in a further data set: not listed separately
Description: Cytotoxicity against human MDA231 cells assessed as dead cells at 1 uM after 24 hrs. The data set is classed as functional, MDA-MB-231.
Conditions: not given
The method, boiled down: as §1
With `O=C1/C(=C\c2ccc(F)cc2)CN(C(=O)CC(=O)N2C/C(=C\c3ccc(F)cc3)C(=O)/C(=C/c3ccc(F)cc3)C2)C/C1=C\c1ccc(F)cc1`, the Activity was 0.4%.

The next data set relates to LAPC4. Description: Cytotoxicity against human LAPC4 cells assessed as dead cells at 1 uM after 24 hrs.
Conditions: not given
The data set is classed as functional. The method, boiled down:
as §1
With `O=C1/C(=C\c2ccc(F)cc2)CN(C(=O)CC(=O)N2C/C(=C\c3ccc(F)cc3)C(=O)/C(=C/c3ccc(F)cc3)C2)C/C1=C\c1ccc(F)cc1`, the Activity is listed as 11.1%.

Another data set concerns L1210. Description: Antiproliferative activity against mouse L1210 cells after 72 hrs by coulter counting analysis. To be noted: L1210, 72 h. The data set is classed as functional, cell-based.
`O=C1/C(=C\c2ccc(F)cc2)CN(C(=O)CC(=O)N2C/C(=C\c3ccc(F)cc3)C(=O)/C(=C/c3ccc(F)cc3)C2)C/C1=C\c1ccc(F)cc1` yielded an IC50 of 11 µM.

For the next data set, the system named is Jurkat. Put plainly: Cytotoxicity against human Jurkat cells assessed as dead cells at 1 uM after 24 hrs. The data set is classed as functional.
Conditions: not given
An outline of the steps:
as §1
In the case of `O=C1/C(=C\c2ccc(F)cc2)CN(C(=O)CC(=O)N2C/C(=C\c3ccc(F)cc3)C(=O)/C(=C/c3ccc(F)cc3)C2)C/C1=C\c1ccc(F)cc1`, the Activity was 87.1%.

A further data set deals with Ramos. Put plainly: Cytotoxicity against human Ramos cells assessed as dead cells at 1 uM after 24 hrs. It is filed as functional.
Conditions: not given
The method, boiled down:
as §1
As to `O=C1/C(=C\c2ccc(F)cc2)CN(C(=O)CC(=O)N2C/C(=C\c3ccc(F)cc3)C(=O)/C(=C/c3ccc(F)cc3)C2)C/C1=C\c1ccc(F)cc1`, the Activity is on record as 78.6%.

A further data set deals with MCF7. Put plainly: Cytotoxicity against human MCF7 cells assessed as dead cells at 1 uM after 24 hrs. It is filed as functional.
Conditions: not given
The method, boiled down:
as §1
On to `O=C1/C(=C\c2ccc(F)cc2)CN(C(=O)CC(=O)N2C/C(=C\c3ccc(F)cc3)C(=O)/C(=C/c3ccc(F)cc3)C2)C/C1=C\c1ccc(F)cc1`, for which the Activity is on record as 0.2%.

Another data set has as its system YT. Description: Cytotoxicity against human YT cells assessed as dead cells at 1 uM after 24 hrs. The data set is classed as functional.
Conditions: not given
An outline of the steps:
as §1
On to `O=C1/C(=C\c2ccc(F)cc2)CN(C(=O)CC(=O)N2C/C(=C\c3ccc(F)cc3)C(=O)/C(=C/c3ccc(F)cc3)C2)C/C1=C\c1ccc(F)cc1`, for which the Activity was 19.2%.

For a further data set, the system named is DU-145. Put plainly: Cytotoxicity against human DU145 cells assessed as dead cells at 1 uM after 24 hrs. It is filed as functional.
Conditions: not given
An outline of the steps: as §1
Regarding `O=C1/C(=C\c2ccc(F)cc2)CN(C(=O)CC(=O)N2C/C(=C\c3ccc(F)cc3)C(=O)/C(=C/c3ccc(F)cc3)C2)C/C1=C\c1ccc(F)cc1`, the Activity turned out to be 38.4%.

The test system of another data set is EL4. Description: Cytotoxicity against mouse EL4 cells assessed as dead cells at 1 uM after 24 hrs. The data set is classed as functional.
Conditions: not given
An outline of the steps:
as §1
With `O=C1/C(=C\c2ccc(F)cc2)CN(C(=O)CC(=O)N2C/C(=C\c3ccc(F)cc3)C(=O)/C(=C/c3ccc(F)cc3)C2)C/C1=C\c1ccc(F)cc1`, the Activity was 47.7%.

Another data set deals with HCC70. Put plainly: Cytotoxicity against human HCC70 cells assessed as dead cells at 1 uM after 24 hrs. The data set is classed as functional.
Conditions: not given
The method, boiled down:
as §1
For `O=C1/C(=C\c2ccc(F)cc2)CN(C(=O)CC(=O)N2C/C(=C\c3ccc(F)cc3)C(=O)/C(=C/c3ccc(F)cc3)C2)C/C1=C\c1ccc(F)cc1`, the Activity was found to be 3.1%.

Test system in a further data set: not listed separately
Description: Antiproliferative activity against human Molt4/C8 cells after 72 hrs by coulter counting analysis. To be noted: MOLT-4, 72 h. It is filed as functional, cell-based. An outline of the steps: as §2
For `O=C1/C(=C\c2ccc(F)cc2)CN(C(=O)CC(=O)N2C/C(=C\c3ccc(F)cc3)C(=O)/C(=C/c3ccc(F)cc3)C2)C/C1=C\c1ccc(F)cc1`, the midpoint of inhibition, the IC50, lay at 1.58 µM. This lies in the single-digit micromolar range.

The test system of a further data set is CCRF-CEM. Description: Cytotoxicity against human CEM cells assessed as dead cells at 1 uM after 24 hrs. The data set is classed as functional.
Conditions: not given
An outline of the steps: as §1
Turning to `O=C1/C(=C\c2ccc(F)cc2)CN(C(=O)CC(=O)N2C/C(=C\c3ccc(F)cc3)C(=O)/C(=C/c3ccc(F)cc3)C2)C/C1=C\c1ccc(F)cc1`, the Activity turned out to be 92.4%.

Test system in another data set: not listed separately
Put plainly: Cytotoxicity against human HuT-102 cells assessed as dead cells at 1 uM after 24 hrs.
Conditions: not given
The data set is classed as functional. The method, boiled down: as §1
`O=C1/C(=C\c2ccc(F)cc2)CN(C(=O)CC(=O)N2C/C(=C\c3ccc(F)cc3)C(=O)/C(=C/c3ccc(F)cc3)C2)C/C1=C\c1ccc(F)cc1`: the Activity was determined as 58.5%.

Test system in another data set: not listed separately
Description: Cytotoxicity against human MCF10A cells assessed as dead cells at 1 uM after 24 hrs. The data set is classed as cell-based. The settings on record: mcf-10a. An outline of the steps:
as §3
`O=C1/C(=C\c2ccc(F)cc2)CN(C(=O)CC(=O)N2C/C(=C\c3ccc(F)cc3)C(=O)/C(=C/c3ccc(F)cc3)C2)C/C1=C\c1ccc(F)cc1`: the Activity is 7%.

Test system in the next data set: not listed separately
Description: Cytotoxicity against human NALM6 cells assessed as dead cells at 1 uM after 24 hrs. It is filed as functional, NALM-6.
Conditions: not given
The method, boiled down: as §1
For `O=C1/C(=C\c2ccc(F)cc2)CN(C(=O)CC(=O)N2C/C(=C\c3ccc(F)cc3)C(=O)/C(=C/c3ccc(F)cc3)C2)C/C1=C\c1ccc(F)cc1`, the Activity came to 51.9%.

Test system in a further data set: not listed separately
Put plainly: Cytotoxicity against human SupT1 cells assessed as dead cells at 1 uM after 24 hrs. It is filed as functional, SUP-T1.
Conditions: not given
An outline of the steps:
as §1
On to `O=C1/C(=C\c2ccc(F)cc2)CN(C(=O)CC(=O)N2C/C(=C\c3ccc(F)cc3)C(=O)/C(=C/c3ccc(F)cc3)C2)C/C1=C\c1ccc(F)cc1`, for which the Activity turned out to be 24.9%.
